Experimental data from ChEMBL document CHEMBL1125516, “TSAO analogues. Stereospecific synthesis and anti-HIV-1 activity of 1-[2',5'-bis-O-(tert-butyldimethylsilyl)-beta-D-ribofuranosyl]-3'-spiro -5''- (4''-amino-1'',2''-oxathiole 2'',2''-dioxide) pyrimidine and pyrimidine-modified nucleosides” (J Med Chem, 1992).

Assays:
[1] = system: MT4; assay: Cytotoxic concentration required to reduce MT-4 cell viability by 50%; assay type: functional; settings: Homo sapiens
Summary of the method: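 MT-4 cells (HTLV-1-transformed human T-lymphocytes) at 5 × 10^5 cells/mL were mock-infected and mixed 1:1 with serial dilutions of compound. After 5 days, viable cells were counted by trypan blue exclusion in a blood-cell-counting chamber. CC50 is the concentration reducing viable cell number by 50%. Values are means of at least three to five independent experiments.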

[2] = Selectivity index was defined as the ratio of CC50 to EC50; assay type: functional
Summary of the method: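 The ratio is CC50/EC50. Both come from MT-4 cells at 5 × 10^5 cells/mL, mixed 1:1 with compound dilutions for 5 days, with viable cells counted by trypan blue. EC50 used cells infected with HIV-1 (IIIB) at 100 CCID50 per mL. CC50 used mock-infected cells. […] Values are means of three to five experiments.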

[3] = system: MT4; assay: Concentration required to inhibit HIV-1 induced cytopathicity in MT-4 cells by 50%; assay type: functional, cell-based; settings: Homo sapiens
Summary of the method: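 HIV-1 IIIB-infected human MT-4 cells (HTLV-1-transformed), 5 x 10^5 cells/mL, infected at 100 CCID50 per mL of cell suspension, then mixed with compound dilutions. After 5 days, viable cells were counted by trypan blue staining in a blood-cell-counting chamber. EC50 is the concentration […]. Values are means of at least three to five independent experiments.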

Q: What does the source list for `Cc1cn([C@@H]2O[C@H](COC(=O)c3ccccc3)[C@@]3(OS(=O)(=O)C=C3N)[C@H]2O[Si](C)(C)C(C)(C)C)c(=O)[nH]c1=O`?
A: CC50 [1]: 36 µM; Selectivity index [2]: < 2.5; EC50 [3]: > 15 µM

Q: Which CC50 [1] does the source give for `Cc1cn([C@@H]2O[C@H](CO[Si](C)(C)C(C)(C)C)C3(OS(=O)(=O)C=C3N)[C@H]2O[Si](C)(C)C(C)(C)C)c(=O)[nH]c1=O` (some centres undefined) here?
A: 14 µM

Q: And the EC50 [3]?
A: 0.06 µM

Q: With `CC(C)=CCn1c(=O)c(C)cn([C@@H]2O[C@H](CO[Si](C)(C)C(C)(C)C)[C@@]3(OS(=O)(=O)C=C3N)[C@H]2O[Si](C)(C)C(C)(C)C)c1=O` as the compound, how does the CC50 [1] read?
A: 69 µM

Q: What about the Selectivity index [2] of the same compound?
A: 183

Q: And the EC50 [3]?
A: 0.377 µM

Q: For `Cc1cn([C@@H]2O[C@H](CO[Si](C)(C)C(C)(C)C)[C@@]3(OS(=O)(=O)C=C3N)[C@H]2O[Si](C)(C)C(C)(C)C)c(=O)n(C)c1=O`, which CC50 [1] is on record?
A: 240 µM

Q: What about the Selectivity index [2] of the same compound?
A: 4090

Q: And the EC50 [3]?
A: 0.059 µM

Q: With `Cc1ccnc2c1NC(=O)c1cccnc1N2C1CC1` [NEVIRAPINE] as the compound, how does the CC50 [1] read?
A: > 80 µM

Q: And the Selectivity index [2]?
A: > 625

Q: And the EC50 [3]?
A: 0.128 µM

Q: Which results are given for `CC(C)(C)[Si](C)(C)OC[C@H]1O[C@@H](n2ccc(=O)[nH]c2=O)[C@H](O[Si](C)(C)C(C)(C)C)C12OS(=O)(=O)C=C2N` (some centres undefined)?
A: CC50 [1]: 15 µM; Selectivity index [2]: 73; EC50 [3]: 0.206 µM

Q: Which CC50 [1] does the source give for `CC(=O)O[C@H]1[C@H](n2cc(C)c(=O)[nH]c2=O)O[C@H](COC(=O)c2ccccc2)[C@@]12OS(=O)(=O)C=C2N` here?
A: > 200 µM

Q: And the EC50 [3]?
A: > 200 µM

Q: Which CC50 [1] does the source give for `CCn1c(=O)c(C)cn([C@@H]2O[C@H](CO[Si](C)(C)C(C)(C)C)[C@@]3(OS(=O)(=O)C=C3N)[C@H]2O[Si](C)(C)C(C)(C)C)c1=O` here?
A: 123 µM

Q: And the Selectivity index [2]?
A: 1000

Q: And the EC50 [3]?
A: 0.123 µM

Q: What does the source list for `Cc1cn([C@@H]2O[C@H](CO)[C@@]3(OS(=O)(=O)C=C3N)[C@H]2O[Si](C)(C)C(C)(C)C)c(=O)[nH]c1=O`?
A: CC50 [1]: 229 µM; Selectivity index [2]: < 2.5; EC50 [3]: > 80 µM

Q: For `C=CCn1c(=O)ccn([C@@H]2O[C@H](CO[Si](C)(C)C(C)(C)C)[C@@]3(OS(=O)(=O)C=C3N)[C@H]2O[Si](C)(C)C(C)(C)C)c1=O`, which CC50 [1] is on record?
A: 8.9 µM

Q: And the Selectivity index [2]?
A: 15

Q: What about the EC50 [3] of the same compound?
A: 0.615 µM

Q: For `C=CCn1c(=O)c(C)cn([C@@H]2O[C@H](CO[Si](C)(C)C(C)(C)C)[C@@]3(OS(=O)(=O)C=C3N)[C@H]2O[Si](C)(C)C(C)(C)C)c1=O`, which Selectivity index [2] is on record?
A: > 1420

Q: And the EC50 [3]?
A: 0.233 µM

Q: Which results are given for `CC(C)=CCN1Cc2cccc3[nH]c(=S)n(c23)C[C@@H]1C`?
A: CC50 [1]: > 80 µM; Selectivity index [2]: > 1050; EC50 [3]: 0.076 µM

Q: Which CC50 [1] does the source give for `CC(C)(C)[Si](C)(C)OC[C@H]1O[C@@H](n2ccc(N)nc2=O)[C@H](O[Si](C)(C)C(C)(C)C)[C@]12OS(=O)(=O)C=C2N` here?
A: > 360 µM

Q: And the Selectivity index [2]?
A: > 360

Q: And the EC50 [3]?
A: 1 µM

Q: For `Cc1cn([C@@H]2O[C@H](CO[Si](C)(C)C(C)(C)C)[C@@]3(OS(=O)(=O)C=C3N)[C@H]2O[Si](C)(C)C(C)(C)C)c(=O)nc1N`, which CC50 [1] is on record?
A: 31 µM

Q: And the Selectivity index [2]?
A: 246

Q: And the EC50 [3]?
A: 0.127 µM
